{
  "source": "the RNAGym collection of RNA variant scans (doi:10.1038/s41586-018-0170-7)",
  "parents": {"B1": {"name": "tRNA (parent)", "chain": "GUUCCGUUGGCGUAAUGGUAACGCGUCUCCCUCCUAAGGAGAAGACUGCGGGUUCGAGUCCCGUACGGAACG"}},
  "data": [
    {"variants_of": "B1", "assay": "yeast fitness, log relative to wild type (ln ratio); higher = fitter; tRNA-Arg(CCU), competitive growth, 37 C, 1 M NaCl", "summary_of_the_method": "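Variants were counted by 125 bp paired-end Illumina sequencing after pools of a combinatorial tRNA-Arg(CCU) library, held on a HIS3 centromeric plasmid in BY4742 lacking the chromosomal gene, grew ~6.5 generations (~26.5 h) in SC-HIS 1M NaCl at 37 °C. Each genotype's fitness is the natural log of its generations relative to the wild type's. Generations were OD-scaled log2 output/input frequencies, inverse-variance weighted over replicates.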", "values": [
      {"variant": "GGUCCAUUGGCGUAAUGGUAACGCGUUUCCCUCCUAAGGAGACGAUUGCGGGUUCGAGUCCCGUAUGGGAUG", "yeast fitness (ln)": -0.377},
      {"variant": "AUUCCAUUGGCGUAAUGGUAACGCGUCUCCCUCCUAAGGAGAAGACUGCGGGUUCGAGUCCCGUAAGGGGUG", "yeast fitness (ln)": -0.194},
      {"variant": "AUUCCAUUGGCGUAAUGGUAACGCGUCUCCCUCCUAAGGAGAAGAUUGCGGGUUCGAGUCCCGUAUGGAUCG", "yeast fitness (ln)": -0.0452},
      {"variant": "GUUCCAUUGGCGUAAUGGUAACGCGUCUCCCUCCUAAGGAGAAGACUGCGGGUUCGAGUCCCGUACGGAACG", "yeast fitness (ln)": -0.0301},
      {"variant": "GUUCCGUUGGCGUAAUGGUAACGCGUCUCCCUCCUAAGGAGAAGACUGCGGGUUCGAGUCCCGUAUGGGGCG", "yeast fitness (ln)": -0.0718},
      {"variant": "GCUCCGUUGGCGUAAUGGUAACGCGUUUCCCUCCUAAGGAGAAGAUUGCGGGUUCGAGUCCCGUAUGGGUUG", "yeast fitness (ln)": -0.411},
      {"variant": "GGUCCAUUGGCGUAAUGGUAACGCGUCUCCCUCCUAAGGAGAAGACUGCGGGUUCGAGUCCCGUAUGGAGUG", "yeast fitness (ln)": -0.253},
      {"variant": "ACUCCUUUGGCGUAAUGGUAACGCGUCUCCCUCCUAAGGAGACGAUUGCGGGUUCGAGUCCCGUAAGGGGCG", "yeast fitness (ln)": -0.25},
      {"variant": "GCUCCUUUGGCGUAAUGGUAACGCGUCUCCCUCCUAAGGAGAAGAUUGCGGGUUCGAGUCCCGUAUGGAUUG", "yeast fitness (ln)": -0.202},
      {"variant": "ACUCCAUUGGCGUAAUGGUAACGCGUCUCCCUCCUAAGGAGAAGACUGCGGGUUCGAGUCCCGUAUGGGGUG", "yeast fitness (ln)": -0.0247},
      {"variant": "AGUCCGUUGGCGUAAUGGUAACGCGUCUCCCUCCUAAGGAGAAGACUGCGGGUUCGAGUCCCGUAAGGAACG", "yeast fitness (ln)": -0.0852},
      {"variant": "GGUCCAUUGGCGUAAUGGUAACGCGUUUCCCUCCUAAGGAGAAGAUUGCGGGUUCGAGUCCCGUACGGGUCG", "yeast fitness (ln)": -0.133},
      {"variant": "ACUCCGUUGGCGUAAUGGUAACGCGUCUCCCUCCUAAGGAGAAGAUUGCGGGUUCGAGUCCCGUAUGGGGCG", "yeast fitness (ln)": -0.127},
      {"variant": "AGUCCUUUGGCGUAAUGGUAACGCGUUUCCCUCCUAAGGAGAAGACUGCGGGUUCGAGUCCCGUACGGGUCG", "yeast fitness (ln)": -0.362},
      {"variant": "GGUCCAUUGGCGUAAUGGUAACGCGUCUCCCUCCUAAGGAGAAGACUGCGGGUUCGAGUCCCGUAAGGAGUG", "yeast fitness (ln)": -0.17},
      {"variant": "GGUCCGUUGGCGUAAUGGUAACGCGUUUCCCUCCUAAGGAGACGACUGCGGGUUCGAGUCCCGUAUGGAAUG", "yeast fitness (ln)": -0.364},
      {"variant": "GCUCCUUUGGCGUAAUGGUAACGCGUUUCCCUCCUAAGGAGACGACUGCGGGUUCGAGUCCCGUAUGGAACG", "yeast fitness (ln)": -0.0999},
      {"variant": "ACUCCGUUGGCGUAAUGGUAACGCGUCUCCCUCCUAAGGAGAAGACUGCGGGUUCGAGUCCCGUACGGAUCG", "yeast fitness (ln)": -0.096},
      {"variant": "GUUCCUUUGGCGUAAUGGUAACGCGUCUCCCUCCUAAGGAGAAGAUUGCGGGUUCGAGUCCCGUAAGGAGUG", "yeast fitness (ln)": -0.15},
      {"variant": "GGUCCUUUGGCGUAAUGGUAACGCGUUUCCCUCCUAAGGAGACGACUGCGGGUUCGAGUCCCGUACGGAAUG", "yeast fitness (ln)": -0.304},
      {"variant": "AUUCCGUUGGCGUAAUGGUAACGCGUUUCCCUCCUAAGGAGAAGACUGCGGGUUCGAGUCCCGUAAGGGGUG", "yeast fitness (ln)": -0.325},
      {"variant": "GGUCCUUUGGCGUAAUGGUAACGCGUUUCCCUCCUAAGGAGACGACUGCGGGUUCGAGUCCCGUACGGAUCG", "yeast fitness (ln)": -0.207},
      {"variant": "AGUCCUUUGGCGUAAUGGUAACGCGUCUCCCUCCUAAGGAGAAGACUGCGGGUUCGAGUCCCGUAUGGAUCG", "yeast fitness (ln)": -0.211},
      {"variant": "AUUCCGUUGGCGUAAUGGUAACGCGUUUCCCUCCUAAGGAGAAGACUGCGGGUUCGAGUCCCGUACGGGUUG", "yeast fitness (ln)": -0.421},
      {"variant": "GGUCCUUUGGCGUAAUGGUAACGCGUCUCCCUCCUAAGGAGAAGACUGCGGGUUCGAGUCCCGUACGGAGCG", "yeast fitness (ln)": -0.0649},
      {"variant": "GGUCCUUUGGCGUAAUGGUAACGCGUCUCCCUCCUAAGGAGACGACUGCGGGUUCGAGUCCCGUACGGAGCG", "yeast fitness (ln)": -0.173},
      {"variant": "AUUCCGUUGGCGUAAUGGUAACGCGUUUCCCUCCUAAGGAGAAGACUGCGGGUUCGAGUCCCGUAAGGGUCG", "yeast fitness (ln)": -0.19},
      {"variant": "GUUCCGUUGGCGUAAUGGUAACGCGUCUCCCUCCUAAGGAGAAGACUGCGGGUUCGAGUCCCGUACGGGACG", "yeast fitness (ln)": -0.00462},
      {"variant": "AUUCCGUUGGCGUAAUGGUAACGCGUUUCCCUCCUAAGGAGAAGACUGCGGGUUCGAGUCCCGUACGGAACG", "yeast fitness (ln)": -0.105},
      {"variant": "AUUCCUUUGGCGUAAUGGUAACGCGUUUCCCUCCUAAGGAGACGAUUGCGGGUUCGAGUCCCGUAAGGGGCG", "yeast fitness (ln)": -0.432},
      {"variant": "AUUCCGUUGGCGUAAUGGUAACGCGUCUCCCUCCUAAGGAGAAGAUUGCGGGUUCGAGUCCCGUACGGGAUG", "yeast fitness (ln)": -0.00219},
      {"variant": "GGUCCAUUGGCGUAAUGGUAACGCGUCUCCCUCCUAAGGAGACGACUGCGGGUUCGAGUCCCGUAAGGAUCG", "yeast fitness (ln)": -0.12},
      {"variant": "AGUCCGUUGGCGUAAUGGUAACGCGUCUCCCUCCUAAGGAGAAGACUGCGGGUUCGAGUCCCGUACGGGGUG", "yeast fitness (ln)": -0.438},
      {"variant": "ACUCCGUUGGCGUAAUGGUAACGCGUCUCCCUCCUAAGGAGAAGAUUGCGGGUUCGAGUCCCGUAAGGAGUG", "yeast fitness (ln)": -0.124},
      {"variant": "GCUCCUUUGGCGUAAUGGUAACGCGUUUCCCUCCUAAGGAGAAGAUUGCGGGUUCGAGUCCCGUAAGGAAUG", "yeast fitness (ln)": -0.0782},
      {"variant": "GGUCCGUUGGCGUAAUGGUAACGCGUCUCCCUCCUAAGGAGAAGACUGCGGGUUCGAGUCCCGUAUGGAGUG", "yeast fitness (ln)": -0.121},
      {"variant": "AGUCCGUUGGCGUAAUGGUAACGCGUCUCCCUCCUAAGGAGACGACUGCGGGUUCGAGUCCCGUAAGGAUCG", "yeast fitness (ln)": -0.12},
      {"variant": "ACUCCGUUGGCGUAAUGGUAACGCGUUUCCCUCCUAAGGAGAAGAUUGCGGGUUCGAGUCCCGUAAGGAUCG", "yeast fitness (ln)": 0.02}
    ]}
  ]
}
